Laboratory results taken from PMC3272422 (Molecular cancer therapeutics, 2011).
Read-outs that look alike come from different tables or passages of the source.

How the values were obtained:
BT474 cells = test: CB1954 toxicity in BT474 cells; format: cell-based; conditions: Homo sapiens
MDA-MB-468 cells = test: Toxicity in MDA-MB-468 cells, MTT assay; format: cell-based
K562 cells = test: 96 hour toxicity, XTT assay; format: cell-based; conditions: read-out: 96 hour Toxicity in Cells IC50, K562
[1] = system: NFκB transcriptional activity in MDA-MB-468 cells; test: NFκB dual luciferase reporter assay; format: cell-based
How it was run: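 MDA-MB-468 cells (7×10^5 per 6 cm plate, 24 h attachment) were transfected with 1 µg/plate Cignal NFκB reporter (6× NFκB element-driven firefly, CMV-Renilla) using Oligofectamine in opti-MEM for 5 h at 37 °C. They were then re-fed with RPMI/10% FCS and reseeded into 96-well plates. Cells were pretreated for 1 h with 100 µM NRH and/or 20 ng/mL TNFα, then given test compound (DMSO ≤0.5% final) for 18 h. Passive lysis, dual-luciferase read-out.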

[2] = system: NFκB in Renal Carcinoma cells; conditions: cited from earlier work
Recombinant human NQO2 = target: T1, Recombinant human NQO2 (Homo sapiens, UniProt P16083); test: Inhibition of recombinant NQO2 enzymatic activity; format: biochemical; conditions: for IC50: 200 μM NRH, DCPIP; for ΔGexp, experimentally determined binding affinity: derived from IC50 by the Cheng-Prusoff equation
T1 sequence (P16083 1-231): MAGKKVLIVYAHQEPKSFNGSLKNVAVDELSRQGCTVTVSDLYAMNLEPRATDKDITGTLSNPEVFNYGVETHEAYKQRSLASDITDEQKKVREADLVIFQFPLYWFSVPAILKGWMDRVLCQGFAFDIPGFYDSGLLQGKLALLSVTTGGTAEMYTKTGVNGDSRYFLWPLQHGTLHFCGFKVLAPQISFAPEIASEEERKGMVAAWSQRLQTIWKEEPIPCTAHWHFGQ

Recombinant human NQO1 = conditions: previously reported; cited from earlier work
[3] = Homo sapiens, MDA-MB-468, read-out: 3hr toxicity (IC50) Inhibitor alone
[4] = IC50 + BSA, presence of 2 μM BSA
[5] = read-out: 96 hour Toxicity in Cells IC50, MDA-MB-468, 96 hour exposure
[6] = read-out: IC50 + BSA, presence of 2 μM BSA
[7] = read-out: IC50 – BSA, absence of BSA

Row | ΔGexp, experimentally determined binding affinity (Recombinant human NQO2) [kcal/mol] | IC50 (Recombinant human NQO2; [6]) [µM] | IC50 (Recombinant human NQO2; [7]) [µM] | Compound | IC50 (K562 cells; Homo sapiens, K562, 96 h) [µM] | IC50 (K562 cells; 96 hour exposure) [µM] | IC50 (MDA-MB-468 cells; [5]) [µM] | further results
1 |  |  |  | NC(=O)c1cc(N2CC2)c([N+](=O)[O-])cc1[N+](=O)[O-] [CB1954, 5-(-aziridin-1-yl)-2,4-dinitrobenzamide, reference compound] |  |  |  | IC50 (BT474 cells; BT-474, read-out: IC50 of CB1954, absence of NRH): > 1000 µM; IC50 (BT474 cells; BT-474, read-out: IC50 of CB1954, presence of 100μM NRH): 1000 µM; proliferation of MDA-MB-468 cells (MDA-MB-468 cells; 100μM CB1954 plus 100μM NRH, 3 hours): about 25%; IC50 (MDA-MB-468 cells; Homo sapiens, MDA-MB-468, 3 h, read-out: IC50 of CB1954 alone): > 1000 µM
2 |  |  |  | Cc1ccc(NC(=O)c2ccc(CN3CCN(C)CC3)cc2)cc1Nc1nccc(-c2cccnc2)n1 [Imatinib, reference compound] | 0.68 ± 0.51 |  |  | 
3 |  |  |  | NC(=O)C1=CN([C@@H]2O[C@H](CO)[C@@H](O)[C@H]2O)C=CC1 [NRH, N-ribosyl nicotinamide, reference compound] |  |  |  | NFκB activity (luciferase) ([1]; 100μM NRH, without TNFα): stimulates NFκB activity; toxicity of NRH itself (MDA-MB-468 cells; 1μM to 1mM NRH): no toxicity
4 |  |  |  | Nc1c2ccccc2nc2ccccc12 [NSC13000, 9-aminoacridine] | 1 ± 1.4 |  |  | basal and induced activity of NFκB [2]: effectively suppressed; NFκB transcriptional (luciferase) activity ([1]; 0.1μM NSC13000, cells with or without 100μM NRH): reduces the luciferase activity; IC50 (MDA-MB-468 cells; [3]): 23 ± 5.1 µM
5 | -9.197 |  |  | CCN(CC)CCCC(C)Nc1c2ccc(Cl)cc2nc2ccc(OC)cc12 (stereo not drawn) [NSC14229, Quinacrine] | 4 ± 3.6 |  |  | basal and induced activity of NFκB [2]: effectively suppressed; IC50 (Recombinant human NQO2; [4]): 8.5 ± 1.6 µM; IC50 (Recombinant human NQO2; IC50 – BSA, absence of BSA): 0.2 ± 0.05 µM
6 | -10.74 | 3 ± 1.21 | 0.02 ± 0.01 | Cc1c2cnccc2c(C)c2c1c1ccccc1n2CCNCc1ccccc1 [NSC164016] |  | 0.7 ± 0.29 | 0.43 ± 0.24 | 
7 | -10.07 | 0.2 ± 0.09 | 0.05 ± 0.01 | Cc1c(-c2ccc(C(=N)N)cc2)oc(-c2ccc(C(=N)N)cc2)c1C [NSC305836] |  | 5.5 ± 3.6 | 3.9 ± 2.5 | 
8 | -9.197 | 4.1 ± 1.05 | 0.2 ± 0.01 | Nc1cc2c(cc1[N+](=O)[O-])[nH]c1c(-c3ccccc3)nccc12 [NSC620318] |  | 35 ± 33 | 22 ± 9.1 | 
9 | -8.485 | 9.8 ± 0.92 | 0.66 ± 0.08 | O=C1c2c(c3c4ccccc4[nH]c3c3[nH]c4ccccc4c23)C(=O)N1Cc1ccccc1 [NSC628440] |  | 0.75 ± 0.76 | 4 ± 0.021 | inhibition of NQO1 (Recombinant human NQO1): relatively weak inhibitor
10 |  |  |  | Oc1ccc(/C=C/c2cc(O)cc(O)c2)cc1 [Resveratrol, reference compound] | 72 ± 5.1 |  |  | IC50 (MDA-MB-468 cells; [3]): > 100 µM

Row | Compound | ΔGexp, experimentally determined binding affinity (Recombinant human NQO2) [kcal/mol] | IC50 (Recombinant human NQO2; [6]) [µM] | IC50 (Recombinant human NQO2; [7]) [µM] | IC50 (K562 cells; Homo sapiens, K562, 96 h) [µM] | IC50 (K562 cells; 96 hour exposure) [µM] | IC50 (MDA-MB-468 cells; [5]) [µM] | further results
11 | Cc1c2ccncc2c(C)c2c1[nH]c1ccccc12 [NSC71795] | -10.07 | 0.24 ± 0.09 | 0.05 ± 0.01 |  | 0.73 ± 0.6 | 0.27 ± 0.2 | 
12 | N=C(N)c1ccc(-c2ccc(-c3ccc(C(=N)N)cc3)o2)cc1 [NSC305831] | -8.513 |  |  | 27 ± 35 |  |  | IC50 (MDA-MB-468 cells; [3]): 114 ± 52 µM; IC50 (Recombinant human NQO2; [4]): 2.8 ± 0.61 µM
